# Rin1 Abl inh: inhibitors of Rin1-Abl protein binding, primary screen, biochemical, TR-FRET. Tyrosine-protein kinase ABL1 (Homo sapiens) + Ras and Rab interactor 1 (Homo sapiens), …. inhibition, % at 7.35 µM. 360,000 compounds, 0.4% hits. AID 588664, 2011; in the data active = inhibition above about 5%, passing the limit was not always enough
# B2AR ag: beta2AR agonists driving receptor internalization, primary screen, cell-based, FAP fluorogen, flow cytometry | 340,000 compounds, 0.43% hits | Am2.2-beta2AR cells | response, % (concentration not given with the values) | Beta-2 adrenergic receptor (Homo sapiens), P07550 | AID 504454, 2011;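 active = response above a set limit, near 3 SD of response in nonfluorescent compounds, cut at about 42% in these data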
# Target sequence (P07550 whole entry, looked up): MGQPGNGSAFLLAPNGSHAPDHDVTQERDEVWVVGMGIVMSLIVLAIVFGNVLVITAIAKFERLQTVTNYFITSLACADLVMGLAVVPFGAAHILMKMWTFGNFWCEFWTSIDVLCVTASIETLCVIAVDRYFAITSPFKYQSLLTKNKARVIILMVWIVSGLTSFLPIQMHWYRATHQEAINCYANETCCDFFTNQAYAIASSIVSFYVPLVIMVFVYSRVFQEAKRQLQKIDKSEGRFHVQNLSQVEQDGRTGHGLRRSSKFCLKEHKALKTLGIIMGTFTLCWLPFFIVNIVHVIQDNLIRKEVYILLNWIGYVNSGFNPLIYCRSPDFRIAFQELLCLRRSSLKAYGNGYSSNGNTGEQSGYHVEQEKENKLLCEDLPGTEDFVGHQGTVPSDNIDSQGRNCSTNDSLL
# ABHD5 PLIN5 PPI: ABHD5-PLIN5 interaction inhibitors, primary screen, cell lysate, split luciferase complementation, luminescence; Perilipin-5 (Homo sapiens) + 1-acylglycerol-3-phosphate O-acyltransferase ABHD5 (Homo …; Split G. princeps luciferase complementation, 4 h; inhibition, % at 4 µM; 360,000 compounds, 0.78% hits;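 active = inhibition above the mean inhibition across every tested compound plus 3 SD, cut at about 22% in these data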
# UHRF1 MBD2 ctr: UHRF1 methylated DNA binding inhibitors, primary screen, counter-screen for MBD2 inhibitor project, biochemical, TR-FRET, human UHRF1, single concentration. E3 ubiquitin-protein ligase UHRF1 (Homo sapiens), Q96T88. UHRF1 binding to methylated oligo. inhibition, % at 4.4 µM. 370,000 compounds, 0.75% hits; in the data active = inhibition above about 21%;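 also: UHRF1 SRA domain binding a hemimethylated CpG hairpin DNA probe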
# Arr AP2 block: inhibitors of beta-arrestin/AP2 binding, primary screen, biochemical, GPCR trafficking, flow cytometry; FITC-arrestin peptide / GST-AP2 beads; AP2 beta2 appendage carries R879A mutation; inhibition, % at 10 µM; 340,000 compounds, 0.31% hits; AID 504490, 2011;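 active = inhibition above a set limit, near 3 SD of compounds lacking own fluorescence, cut at about 54% in these data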
#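 System: GST-AP2 R879A glutathione beads; medium: PBS, Tween 20 0.05%, BSA 0.1%; reagent: fluorescein-tagged arrestin peptide at 50 nM final; schedule: pre-incubation 12 min, peptide binding 1 h, room temperature; detection: flow cytometry, FL1 (488/535 nm); read-out: inhibition as reduced fluorescein signal on beads, percent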
# MBD2 DNA inh: inhibitors of MBD2 binding to methylated DNA, primary screen, biochemical, TR-FRET, DNA-binding domain, human; AID 686964, 2013; MBD2 binding to methylated oligonucleotide; inhibition, % at 4.4 µM; 370,000 compounds, 0.31% hits; in the data active = inhibition above about 13%
# Hits are given with their value; n = inactive; x = no result shown. In the library only some 2.5% were active in any assay of this set; here they are far more common.
SMILES,Rin1 Abl inh,B2AR ag,ABHD5 PLIN5 PPI,UHRF1 MBD2 ctr,Arr AP2 block,MBD2 DNA inh
O=C(CSc1nnc(COc2ccc(Cl)cc2)n1Cc1ccco1)Nc1ccc2c(c1)OCO2,x,x,x,n,x,n
CC(=O)c1nn(-c2ccc(Br)cc2)cc1C(=O)c1ccccc1,n,n,n,n,n,n
COC(=O)CC[C@H](/C=C/C(=O)OC(C)(C)C)Sc1ccc(C(C)(C)C)cc1,x,x,x,n,x,n
COCCCNC(=O)C[C@H]1C[C@@]2(C(=O)OC)C(=C[C@H](COCc3ccccc3)O[C@@H]2C)N(Cc2ccc(Cl)cc2Cl)C1=O,x,x,x,n,x,n
CCN(CC)S(=O)(=O)c1ccc(Cl)c(C(=O)Nc2cc(C)nn2-c2ccccc2)c1,n,n,n,65,n,n
COc1ccc(C(=O)C2(C(=O)Nc3cc(C)cc(C)c3)CC(c3ccccc3C(F)(F)F)=NO2)cc1 (centres undefined),x,x,x,n,x,n
Cc1ccc(C)c(N=Nc2ccc(O)c3ncccc23)c1,n,n,n,n,103,n
O=C(NCCc1ccccc1)c1ccc2nc(-c3ccco3)c(-c3ccco3)nc2c1,n,n,29.1,x,n,x
COc1ccccc1NC(=S)NC(=O)c1c(-c2ccccc2Cl)noc1C,n,n,n,24,n,n
CCCCCCCCN1C(=O)[C@@H](CC(=O)N2CCCC2)C[C@@]2(C(=O)OC)C1=C[C@H](COCc1ccccc1)O[C@@H]2C,x,x,x,n,x,n
NC1=NC(=O)/C(=C/c2cccc(F)c2)S1,n,n,n,n,n,n
C#CCN1CC(N2CCN(CCO)CC2)CS1(=O)=O (centres undefined),x,x,x,n,x,n
Cc1nnc(NC(=O)c2ccc(N3CCCC3=O)cc2)s1,n,n,n,n,n,n
COc1cc2c(cc1OC)CN(c1nc(CN3CCCC3)nc3sc(C)c(C)c13)CC2,n,n,n,33.9,n,n
CC(=O)Nc1ccc(/C=C/COC(C)=O)cc1C,x,x,x,n,x,n
Cc1nc2ccccn2c1C(=O)N=Nc1c(O)n(CCC(C)C)c2ccccc12,n,45,n,n,n,n
O=C(NC1=NCCS1)c1ccc(N2CCCC2=O)cc1,n,47.7,n,n,n,n
CCC(=O)N(C)C[C@@H]1Oc2cc(Br)ccc2S(=O)(=O)N([C@@H](C)CO)C[C@@H]1C,n,x,n,n,x,n
Cc1cc(C)cc(Cn2cc(CN3CC(N4CCN(C)CC4)CS3(=O)=O)nn2)c1 (centres undefined),x,x,n,24,x,n
Cc1ccc2nc(-c3cccc(Br)c3)cc(C(=O)NCC3CCCO3)c2c1 (centres undefined),n,n,n,n,n,n
O=[N+]([O-])c1cc(S(=O)(=O)NCCN2CCOCC2)ccc1Sc1nnnn1-c1ccccc1,n,n,n,n,n,n
CCOC(=O)CC1COc2ccccc2N1C(=O)c1cccc([N+](=O)[O-])c1 (centres undefined),n,n,n,40.0,n,n
CC1(c2ccc(O)cc2)NC(=O)N(c2ccccc2)N1 (centres undefined),n,n,n,24,n,n
CC(CCN1CCC(C(O)(c2ccccc2)c2ccccc2)CC1)Oc1ccc(OC(F)(F)F)cc1 (centres undefined),x,x,x,n,x,n
COCO[C@@H]1CC(CO)=C[C@H]2OCO[C@H]21,x,x,x,n,x,n
SMILES,Rin1 Abl inh,B2AR ag,ABHD5 PLIN5 PPI,UHRF1 MBD2 ctr,Arr AP2 block,MBD2 DNA inh
COc1ccccc1-c1ccc(/C=C2/C=C(C)OC2=O)o1,n,n,22.6,n,n,n
CCOC(=O)c1c(NC(C)=O)sc2c1CCN(Cc1ccccc1)C2,n,n,n,n,n,n
Cc1nc(NCc2ccco2)c2c(C)c(C)sc2n1,n,n,n,n,n,n
COC(=O)/C=C1/SC(=NC(=O)c2ccc(OC)cc2)NC1=O,n,n,n,n,n,n
NC(=O)c1nc(N2CCOCC2)nc(N2CCOCC2)n1,n,n,n,37.1,n,n
O=C(CCl)Nc1cccc(S(=O)(=O)NC2=NCCCCC2)c1,n,n,23.1,n,n,n
O=S(=O)(c1ccc(Br)cc1)N1CCCN(Cc2cccc(F)c2)CC1,n,n,n,62,n,n
COCCNC(=O)C1CCC(=O)N(c2ccc(OC)cc2)C1c1ccc(OC)c(OC)c1 (centres undefined),n,n,n,23,n,n
C=CCN1C(=O)[C@@H](CC(=O)NCCc2ccccc2OC)[C@]2(C(=O)OC)CCCCC=C12,x,x,x,n,x,n
Cc1ccc(CNC(=S)NC2CCC(C(C)(C)C)CC2)cc1 (centres undefined),n,n,n,n,n,n
O=C1C=CC(c2c[nH]c3ccccc23)CC1 (centres undefined),x,x,22.6,n,x,n
O=C(NCCO)[C@H](Cc1ccccc1)NC1(C(=O)NCCc2c[nH]c3ccccc23)CCCCC1,x,x,x,n,x,n
Cc1ccc(C(C)C)cc1S(=O)(=O)Nc1ccncc1,n,n,n,28.1,n,n
COC(=O)\C(C(C)=O)=C(/C=C/C=C/C=C/N(C)C)N(C)C,n,n,n,55,n,n
COc1cc2c(O)c3c(c(-c4ccc5c(c4)OCO5)c2cc1OC)C(=O)OC3,n,45,n,n,n,n
CCOC(=O)C1=C(COC(=O)c2ccccc2OC)NC(=O)NC1C (centres undefined),n,n,n,n,n,n
CC(C)CN1CCN(Cc2cn(C)c3ccccc23)CC1CCO (centres undefined),n,n,n,25.7,n,n
O=C(COCc1ccccc1)N1CC[C@H]2[C@H](CCCN2Cc2ccccc2)C1,x,x,x,n,x,n
O=C1C(=O)N(c2nccs2)C(c2ccccc2F)/C1=C(\O)c1ccc2c(c1)OCCO2 (centres undefined),n,n,n,23,n,n
N#Cc1ccc(C(=O)NCC(c2ccco2)N2CCCC2)cc1 (centres undefined),n,n,n,n,n,n
Cc1ccc(COC(=O)c2cccc(S(=O)(=O)N3CCCCCC3)c2)cc1,n,n,n,25,n,n

# Screens as filed in PubChem.
